The source of these data is paper PMC3822283 (Nature structural & molecular biology, 2013).

As usually defined, the Kd is a measure of binding affinity in units of concentration.

Series [1] has as its target p38α. Particulars: time resolved FRET, non phospho p38α; ref Zhang et al., 2005; cited from earlier work.
The target in series [2] is T1, p38α (Mus musculus, UniProt P47811). Put plainly: ITC binding to p38α. Particulars: for association with p38α by ITC (in words): p38α alone, non phospho. In general terms: Isothermal titration calorimetry measures the heat released or taken up as one component is titrated into another.
For series [3], the target named is [p38α:TAB1(1-438)]complex (Mus musculus, UniProt P47811). The series can be described thus: ITC binding to [p38α:TAB1.
Series [4] concerns isolated perfused mouse hearts. The series can be described thus: contractile function of isolated perfused mouse hearts. The method, boiled down:
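Langendorff hearts from male C57BL/6 mice (pentobarbital 300mg/kg i.p., heparin 150 units) perfused at 80 mmHg with KHB (95% O2/5% CO2, 37°C). LV balloon EDP set 2-8 mmHg, paced 600 bpm. Inclusion required LVDP ≥60 mmHg and flow 1.5-3.5 ml/min. After 30 min baseline, coded TAT-TAB1 peptides at 15μM recirculated 15 min in 20 mL KHB. Preliminary runs used three concentrations (n=2). Two-way repeated-measures ANOVA, Bonferroni.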

The subject of series [5] is IRp38α. Put plainly: IRp38α co-expressed with TAB1 in HEK293 cells. In kind it is cell-based. Particulars: Fig. 1c. The method, boiled down: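 HEK293 cells were co-transfected with TAB1 and either p38α (HA-tagged, WT) or the gatekeeper mutant IRp38α, then exposed to BIRB793. p38 and TAB1 phosphorylation were read by immunoblot: dual-phospho p38 (Thr180/Tyr182) 1:4,000, total p38 1:15,000, overnight at 4 °C, ECL detection. Quantitation is from three independent transfections as mean ± s.d., analysed by one-way ANOVA with Bonferroni.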

Series [6] has as its system p38α. The series can be described thus: co-transfection of HEK293 cells with TAB1 and p38α, p38 phosphorylation. The series is classed as cell-based.
For series [7], the system named is p38 in hearts expressing the p38α Thr106Met gatekeeper mutant (IRα). The series can be described thus: p38 activity during global myocardial ischemia, IRα hearts. As to conditions: IRα mouse hearts, global ischemia 5, 10 and 15 mins; 10 μM.
The test system of series [8] is p38 in wild-type (WT) hearts. The series can be described thus: p38 dual phosphorylation during global myocardial ischemia, WT hearts. As to conditions: WT mouse hearts, global ischemia 5, 10 and 15 mins; 10 μM.
Series [9] concerns p38. The series can be described thus: p38 dual phosphorylation in isolated perfused mouse hearts. As to conditions: 15 mins exposure; immunoblot, Fig. 6g.
For series [10], the system named is isolated adult rat cardiac myocytes. Put plainly: viability of adult rat ventricular myocytes. The series is classed as cell-based. As to conditions: ARVMs, later time points; peptides fused to TAT. In outline: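 Laminin-plated adult rat ventricular myocytes in supplemented M199 at 37°C in 5% CO2 were exposed to fluorescein (FAM)-labelled TAT-TAB1(371-416) peptides. They were imaged by confocal microscopy at later time points. Cell death was scored as a rounded cell appearance with homogeneous distribution of the fluorescein label.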

Series [11] deals with p38. The series can be described thus: p38 activation in adult rat ventricular myocytes. The series is classed as cell-based. As to conditions: ARVMs; peptides fused to TAT; immunoblot, Fig. 6c. The method, boiled down:
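Rat ventricular myocytes were washed in M199 with penicillin, streptomycin, 2mM L-carnitine, 5mM creatine and 5mM taurine, pelleted at 100 g for 2 min and plated on laminin at 37°C in 5% CO2. After 1 h, non-adherent cells were removed and TAT-TAB1(371-416) peptides (WT, A/B mutant, scrambled) added in fresh medium. Immunoblots used dual-phospho p38 (Thr180/Tyr182; 1:4,000) and total p38 (1:15,000) antibodies, with ECL detection. One-way ANOVA, Bonferroni.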
(A western blot detects proteins with antibodies after separation by electrophoresis.)

In series [12] the target is T1, p38α. Put plainly: co-expression of p38α and TAB1 in E. coli, p38α phosphorylation. As to conditions: western blot; Fig. 1d, 5d; inhibitors 10 μM. In kind it is cell-based. In outline: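 Mouse p38α and TAB1 (full-length, 1-438 or 1-418) were co-expressed in E. coli from dual vectors, with p38α in the first MCS and TAB1 in the second. Controls were empty vector and p38α alone.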

[13] abbreviates: peptides fused to TAT, 15 μM, 15 min, recirculated, n=5 mouse hearts per group.

Regarding `Nc1ncnc2c1ncn2[C@@H]1O[C@H](COP(=O)(O)OP(=O)(O)OP(=O)(O)O)[C@@H](O)[C@H]1O` [ATP], in series [1], the Kd was 13 ± 5.5 mM.
Turning to `Nc1ncnc2c1ncn2[C@@H]1O[C@H](CO[P@](=O)(O)O[P@](=O)(O)O[P@@](=O)(O)S)[C@@H](O)[C@H]1O` [ATPγS], in series [2], the “association with p38α by ITC (in words)” value is on record as “no measurable association by ITC”. This molecule also gave an equilibrium dissociation constant (Kd) in series [3] of 0.0053 mM. Moreover, the “affinity for p38α in the presence of TAB1(1-438) (in words)” value in [3] (ITC, 1:1 stoichiometry) was “low μM affinity”.
`Cc1ccc(-n2nc(C(C)(C)C)cc2NC(=O)Nc2ccc(OCCN3CCOCC3)c3ccccc23)cc1` [BIRB796, reference compound]: in series [4] (LVDP and coronary flow, numbers per group WT=7 and WT+I=5, Fig. 6h), the “inhibition of p38α on effects of perfusion with TAB1(371-416) (WT)” value was “attenuates the effects of perfusion with TAB1(371-416)”. The “pattern of phosphorylation on inhibitor exposure, IRp38α coexpressed with TAB1” value in series [5] was “altered”.
Turning to `C[S+]([O-])c1ccc(-c2nc(-c3ccncc3)c(-c3ccc(F)cc3)[nH]2)cc1` (stereo not shown) [SB203580], in [6] (WTp38α, HEK293 cells, Fig. 1b), the “effect of inhibitor on TAB1-enhanced p38α dual phosphorylation” value was “SB203580-sensitive”. The “p38 activity (phosphorylation of TAB1 and HSP27) with inhibitor” value in [7] is reported as “p38 remained active”. In addition, the “sensitivity of p38 dual phosphorylation to inhibitor” value in series [8] is recorded as “sensitive”.
For the molecule “GYGRKKRRQRRRGEMSQPTPTPAPGGRVYPVSAPASSAQSTSKTSVTLSLGAPSQGQMV [TAT-TAB1(371-416A/B)]”, the “maximum concentration that did not cause discernible contractile dysfunction” value in series [4] (isolated mouse heart, preliminary experiments) came to 15 µM.
As for “GYGRKKRRQRRRGEMSQPTPTPAPGGRVYPVSVPYSSAQSTSKTSVTLSLVMPSQGQMV [TAT-TAB1(371-416)]”, the “p38 dual phosphorylation in perfused hearts” value in series [9] is reported as “p38 dual phosphorylation”. Besides, in series [10], the cell death entry is “cell death”. Moreover, the coronary flow entry in [4] (15 μM, 15 min, recirculated, n=5 mouse hearts per group) is reported as “reduction in coronary flow”. Also, in series [4] (setting [13]), the developed pressure result is given as “marked reduction in developed pressure” and the end-diastolic pressure result is listed as “elevation in the end-diastolic pressure”. For the same molecule, the p38 activation entry in [11] is on record as “caused p38 activation”.
Consider “TAB1(371-416A/B) (EMSQPTPTPAPGGRVYPVSAPASSAQSTSKTSVTLSLGAPSQGQMV)”, for which, in series [2], the “association with p38α by ITC (in words)” value is given as “no binding was detected”. For the same molecule, the p38 activation result in series [11] is listed as “but not TAB1(371-416A-B) caused p38 activation”.
“TAB1: TGF-β-activated protein kinase 1 (TAK1) binding protein 1, scaffold protein (EMSQPTPTPAPGGRVYPVSVPYSSAQSTSKTSVTLSLVMPSQGQMV)”: the “p38α dual phosphorylation on co-expression in HEK293 cells” value in [6] (western blot, three independent transfections) is “enhanced p38α dual phosphorylation”. Further, the “p38α phosphorylation on co-expression in E. coli” value in series [12] is listed as “enhanced”.

B1: TAB1(1-438): recombinant mouse TAB1(1-438), N-terminal HexaHistidine tag and TEV site (protein)
chain: MAAQRRSLLQSEQQPSWTDDLPLCHLSGVGSASNRSYSADGKGTESHPPEDNWLKFRSENNCFLYGVFNGYDGNRVTNFVAQRLSAELLLGQLNTEHTEADVRRVLLQAFDVVERSFLESIDDALAEKASLQSQLPEGVPQHQLPPQYQKILERLKALEREISGGAMAVVAVLLNSKLYVANVGTNRALLCKSTVDGLQVTQLNMDHTTENEDELFRLSQLGLDAGKIKQMGVICGQESTRRIGDYKVKYGYTDIDLLSAAKSKPIIAEPEIHGAQPLDGVTGFLVLMSEGLYKALEAAHGPGQANQEIAAMIDTEFAKQTSLDAVAQAVVDRVKRIHSDTFASGGERAKFCPRHEDMTLLVRNFGYPLGEMSQPTPTPAPGGRVYPVSVPYSSAQSTSKTSVTLSLVMPSQGQMVNGSHSASTLDEATPTLTNQSPT
B1: the “−TΔS” value in series [2] (25°C, ΔG = ΔH-TΔS) is 5.1 kcal/mol. For the same molecule, the “association with p38α by ITC (in words)” value in [2] is reported as “binding affinity in the low micromolar range”.
